The results in this text go back to ChEMBL document CHEMBL1149898, “A biaryl xanthone derivative having axial chirality from Penicillium vinaceum” (J Nat Prod, 2008).

Assay [1] concerns Bacillus subtilis. Nature of the assay: Antibacterial activity against Bacillus subtilis by disk diffusion test. The format is functional, organism-based. The method in brief:
(§1)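 Bacterial suspensions were grown 2–5 h to a suitable OD, diluted with water and swabbed evenly over agar. After the inoculum dried, disks carrying 10, 50, 100 and 200 µg of compound were applied. Plates were incubated overnight, and zone diameters around the disks were measured.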

Assay [2] has as its system Staphylococcus aureus. The assay can be described thus: Antibacterial activity against Staphylococcus aureus by disk diffusion test. The format is functional, organism-based. The method in brief: as §1
For assay [3], the system named is Escherichia coli. The assay can be described thus: Antibacterial activity against Escherichia coli by disk diffusion test. Format: functional, organism-based. A digest of the protocol: as §1
For assay [4], the system named is Saccharomyces cerevisiae. The assay can be described thus: Antifungal activity against Saccharomyces cerevisiae after 18 to 24 hrs by disk diffusion test. Format: functional, organism-based. A digest of the protocol: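 Diluted yeast inoculum was spread on 90 mm agar plates supplemented with 2% glucose and dried for 5–15 min. Disks loaded with 10, 50, 100 and 200 µg of compound were placed on top. Plates were incubated 18–24 h at 28 °C, then inhibition zone diameters were measured.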

The subject of assay [5] is Paracentrotus lividus. Nature of the assay: Inhibition of sea urchin egg fertilization by sea urchin sperm assessed as inhibition of divided eggs by light microscopy. The format is functional, organism-based. A digest of the protocol:
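Eggs were rinsed, filtered and diluted in artificial seawater to 2000 eggs/mL. "Dry" sperm was diluted 1:50 in ASW, and 10 µL was added per 1 mL eggs at 20 °C. Compounds were in DMSO at 50 µg/mL, with DMSO-only controls. Eggs were cultured at room temperature with gentle agitation, and percent divided eggs was scored by light microscopy 30 min post-fertilization.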

Assay [6] has as its system Agrobacterium tumefaciens. The assay can be described thus: Antitumor activity against Agrobacterium tumefaciens-induced 10 ppm crown gall tumor in potato tubers at […] after 21 days by crown gall tumor potato disk test. Format: functional. The method in brief:
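Potato tubers were surface-sterilized in 1% NaOCl for 20 min and cut into 5 mm disks, 10 per 2% agar plate. A 48 h Agrobacterium tumefaciens culture, mixed with compound in DMSO at 10 or 100 µg/mL, was applied to each disk. Plates were kept at 28 °C for 21 days. Tumors per disk were counted; % inhibition = 100 − (mean tumors sample/mean control)×100.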

The structures appear in SMILES notation. ≈ marks a conversion by molar mass, not a printed value. Calls of active or inactive are those of the source. The rule behind the calls is not given here.

With `COc1oc2cc(O)c(O)c(C(=O)O)c2c(=O)c1-c1c(C(C)=O)cc2c(=O)c3c(C(=O)O)c(O)c(O)cc3oc2c1C(C)=O`, the outcome in assay [1], in assay [2], in assay [3] and in assay [4] was inactive. Besides, in assay [5], the IC50 was determined as 0.05 µg/mL (≈ 0.0824 µM). The “inhibition (INH)” value in assay [6] is reported as 72%.
On to `CC(=O)c1cc2c(=O)c3c(C(=O)O)c(O)c(O)cc3oc2c(C(C)=O)c1-c1coc2cc(O)c(O)c(C(=O)O)c2c1=O` [VINAXANTHONE], for which the result in assay [1], in assay [2], in assay [3] and in assay [4] was inactive. Also, in assay [5], the IC50 turned out to be 0.12 µg/mL (≈ 0.208 µM). For the same compound, the “inhibition (INH)” value in assay [6] worked out at 67%.
As to `CC(=O)c1cc2c(=O)c3c(C(=O)O)c(O)c(O)cc3oc2c(C(C)=O)c1C1COc2cc(O)c(O)c(C(=O)O)c2C1=O` (stereo not drawn), the result in assay [1], in assay [2], in assay [3] and in assay [4] was inactive. For the same compound, in assay [5], the IC50 worked out at 0.71 µg/mL (≈ 1.23 µM). Also, the “inhibition (INH)” value in assay [6] was 12%.
